According to ChEMBL document CHEMBL4052665, “Synthesis and pharmacological evaluation of glycine amide derivatives as novel vascular adhesion protein-1 inhibitors without CYP3A4 and CYP2C19 inhibition” (Bioorg Med Chem, 2017):
Blank lines part the entries; values can stand above or below the molecule they belong to. Calls of active or inactive are those of the source. The rule behind the calls is not given here.

Assays:
[1] = target: T1, Amine oxidase [copper-containing] 3 (Homo sapiens, UniProt Q16853); assay: Inhibition of human VAP-1 expressed in CHO cells using 14C-benzylamine as substrate preincubated for 20 mins followed by substrate addition measured after 1 hr by scintillation spectrometric analysis; type: cell-based
T1 sequence (Q16853 whole entry): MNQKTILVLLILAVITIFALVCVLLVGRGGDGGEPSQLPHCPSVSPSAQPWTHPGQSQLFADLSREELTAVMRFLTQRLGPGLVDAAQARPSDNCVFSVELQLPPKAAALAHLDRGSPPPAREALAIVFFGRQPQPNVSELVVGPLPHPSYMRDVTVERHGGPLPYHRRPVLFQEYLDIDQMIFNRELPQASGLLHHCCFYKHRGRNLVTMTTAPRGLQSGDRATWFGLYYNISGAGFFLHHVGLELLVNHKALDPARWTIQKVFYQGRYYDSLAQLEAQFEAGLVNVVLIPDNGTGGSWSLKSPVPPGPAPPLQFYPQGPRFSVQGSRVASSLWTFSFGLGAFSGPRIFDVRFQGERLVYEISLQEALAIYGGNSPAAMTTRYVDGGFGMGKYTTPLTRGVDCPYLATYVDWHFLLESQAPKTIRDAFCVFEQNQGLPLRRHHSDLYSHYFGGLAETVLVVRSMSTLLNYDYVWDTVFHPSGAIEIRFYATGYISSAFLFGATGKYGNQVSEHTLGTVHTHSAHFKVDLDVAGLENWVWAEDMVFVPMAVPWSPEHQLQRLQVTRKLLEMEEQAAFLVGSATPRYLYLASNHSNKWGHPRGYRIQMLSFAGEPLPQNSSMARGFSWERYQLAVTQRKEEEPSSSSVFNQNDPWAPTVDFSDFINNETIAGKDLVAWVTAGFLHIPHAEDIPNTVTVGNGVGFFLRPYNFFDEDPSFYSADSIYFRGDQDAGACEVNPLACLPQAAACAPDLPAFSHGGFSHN

CYP3A4 = CYP3A4 (Homo sapiens, UniProt P08684); assay: Inhibition of CYP3A4 in human liver microsomes assessed as residual activity at 5 uM using midazolam as substrate after 20 mins by LC-MS/MS analysis; type: ADME; conditions: probe midazolam, read-out: Activity
In short: (§1)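 Pooled human liver microsomes (0.1 mg/mL) in 100 mM Na-K phosphate pH 7.4 with 1 mM NADPH. Test compound at 5 μM was co-incubated with a probe cocktail including midazolam (1.5 μM) and S-mephenytoin (30 μM) at 37 °C for 20 min. The reaction was stopped with 80% acetonitrile. 1'-Hydroxymidazolam (CYP3A4) and 4'-hydroxymephenytoin (CYP2C19) were measured by LC-MS/MS. Residual activity = activity with compound / vehicle activity × 100.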

CYP2C19 = CYP2C19 (Homo sapiens, UniProt P33261); assay: Inhibition of CYP2C19 in human liver microsomes assessed as residual activity at 5 uM using S-mephenytoin as substrate after 20 mins by LC-MS/MS analysis; type: ADME; conditions: probe S-mephenytoin, read-out: Activity; in short: as §1
[2] = Aqueous solubility of the compound in solution at pH 6.8; type: physicochemical
[3] = Half life in Wistar rat at 1 mg/kg, iv by LC-MS/MS analysis; type: ADME, organism-based; conditions: in vivo
In short: (§2)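 Male Wistar rats, fasted about 18 h, dosed at 1 mg/kg iv (solution in 5% DMSO in water) or orally, n = 3. Plasma was deproteinated with acetonitrile and the compound was quantified by LC-MS/MS. Parameters came from non-compartmental analysis.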

[4] = Half life in Wistar rat at 1 mg/kg, po by LC-MS/MS analysis; type: ADME, organism-based; conditions: in vivo; in short: as §2
[5] = Cmax in Wistar rat at 1 mg/kg, po by LC-MS/MS analysis; type: ADME, organism-based; parameters: dose 1 mg/kg, route oral; conditions: in vivo; in short: as §2
[6] = Aqueous solubility of the compound in solution at pH 6.8 in presence of 15 mM sodium taurocholate; type: physicochemical; conditions: aqueous solution with 15 mM sodium taurocholate
[7] = Plasma concentration in Wistar rat at 1 mg/kg, po after 6 hrs post dose by LC-MS/MS analysis; type: ADME, organism-based; in short: as §2
[8] = Oral bioavailability in Wistar rat at 1 mg/kg by LC-MS/MS analysis; type: ADME, organism-based; conditions: in vivo; in short: as §2
[9] = AUC (0 to 24 hrs) in Wistar rat at 1 mg/kg, iv by LC-MS/MS analysis; type: ADME, organism-based; parameters: dose 1 mg/kg, time < 24 hr, route intravenous; conditions: in vivo; in short: as §2
[10] = Volume of distribution at steady state in Wistar rat at 1 mg/kg, iv by LC-MS/MS analysis; type: ADME, organism-based; conditions: in vivo, read-out: Vdss; in short: as §2
Rattus norvegicus [11] = assay: Inhibition of VAP-1 in Wistar rat plasma at 0.3 mg/kg, po using 14C-benzylamine as substrate preincubated for 20 mins followed by substrate addition measured after 6 hr by scintillation spectrometric analysis; type: functional
In short: (§3)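 Male Wistar rats (n = 4) dosed orally. Tail-vein blood was taken under ether anaesthesia before dosing and at 1 or 6 h after. Plasma was kept at -80 °C. 100 μL plasma was reacted with 14C-benzylamine at 37 °C for 2 h. Non-specific activity was measured with 1 mmol/L FR299676 and subtracted. 14C-Benzaldehyde was counted by liquid scintillation. Inhibition ratio = fall from the pre-dose activity, in %.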

Rattus norvegicus [12] = assay: Inhibition of VAP-1 in Wistar rat plasma at 1 mg/kg, po using 14C-benzylamine as substrate preincubated for 20 mins followed by substrate addition measured after 6 hr by scintillation spectrometric analysis; type: functional; in short: as §3
Rattus norvegicus [13] = assay: Inhibition of VAP-1 in Wistar rat plasma at 0.3 mg/kg, po using 14C-benzylamine as substrate preincubated for 20 mins followed by substrate addition measured after 1 hr by scintillation spectrometric analysis; type: functional; in short: as §3
[14] = AUC (0 to 24 hrs) in Wistar rat at 1 mg/kg, po by LC-MS/MS analysis; type: ADME, organism-based; parameters: dose 1 mg/kg, time < 24 hr, route oral; conditions: in vivo; in short: as §2
[15] = Plasma concentration in Wistar rat at 1 mg/kg, po after 1 hr post dose by LC-MS/MS analysis; type: ADME, organism-based; in short: as §2
Rattus norvegicus [16] = assay: In vivo inhibition of VAP-1 in STZ-induced diabetic Sprague-Dawley rat assessed as reduction in proteinuria progression at 0.3 to 1 mg/kg, po for 4 weeks measured after 24 hrs by Bradford colorimetric assay; type: functional, organism-based
In short: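 Male SD rats (6 weeks old) given STZ 65 mg/kg ip in citrate-buffered saline pH 4.5; sham rats got buffer. Groups were set by plasma glucose and body weight at day 3. Dosing was oral in 0.5% MC, 5 mL/kg, once daily for 4 weeks. 24-h metabolic-cage urine was collected in week 4 and protein measured by Bradford assay; excretion = concentration × urine volume. Mean ± SEM; Dunnett's test against STZ control.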

Rattus norvegicus [17] = assay: Inhibition of VAP-1 in Wistar rat plasma at 1 mg/kg, po using 14C-benzylamine as substrate preincubated for 20 mins followed by substrate addition measured after 1 hr by scintillation spectrometric analysis; type: functional; in short: as §3
Rattus norvegicus [18] = assay: In vivo inhibition of VAP-1 in STZ-induced diabetic Sprague-Dawley rat plasma at 0.3 to 1 mg/kg, po for 4 weeks measured after 24 hrs after final dose using 14C-benzylamine as substrate by scintillation spectrometric analysis; type: functional, organism-based
In short: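 STZ-diabetic SD rats (65 mg/kg ip) dosed orally once daily for 4 weeks in 0.5% MC. Suborbital blood was taken under ether 24 h after the last dose. 50 μL plasma was reacted with 14C-benzylamine at 37 °C for 1 h, minus non-specific activity measured with 1 mmol/L FR299676. Liquid scintillation counting; mean ± SEM, Dunnett's test against STZ control.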

[19] = Total clearance in Wistar rat at 1 mg/kg, iv by LC-MS/MS analysis; type: ADME, organism-based; conditions: in vivo; in short: as §2
[20] = target: T2, Amine oxidase [copper-containing] 3 (Rattus norvegicus, UniProt O08590); assay: Inhibition of rat VAP-1 expressed in CHO cells using 14C-benzylamine as substrate preincubated for 20 mins followed by substrate addition measured after 1 hr by scintillation spectrometric analysis; type: cell-based
T2 sequence (O08590 whole entry): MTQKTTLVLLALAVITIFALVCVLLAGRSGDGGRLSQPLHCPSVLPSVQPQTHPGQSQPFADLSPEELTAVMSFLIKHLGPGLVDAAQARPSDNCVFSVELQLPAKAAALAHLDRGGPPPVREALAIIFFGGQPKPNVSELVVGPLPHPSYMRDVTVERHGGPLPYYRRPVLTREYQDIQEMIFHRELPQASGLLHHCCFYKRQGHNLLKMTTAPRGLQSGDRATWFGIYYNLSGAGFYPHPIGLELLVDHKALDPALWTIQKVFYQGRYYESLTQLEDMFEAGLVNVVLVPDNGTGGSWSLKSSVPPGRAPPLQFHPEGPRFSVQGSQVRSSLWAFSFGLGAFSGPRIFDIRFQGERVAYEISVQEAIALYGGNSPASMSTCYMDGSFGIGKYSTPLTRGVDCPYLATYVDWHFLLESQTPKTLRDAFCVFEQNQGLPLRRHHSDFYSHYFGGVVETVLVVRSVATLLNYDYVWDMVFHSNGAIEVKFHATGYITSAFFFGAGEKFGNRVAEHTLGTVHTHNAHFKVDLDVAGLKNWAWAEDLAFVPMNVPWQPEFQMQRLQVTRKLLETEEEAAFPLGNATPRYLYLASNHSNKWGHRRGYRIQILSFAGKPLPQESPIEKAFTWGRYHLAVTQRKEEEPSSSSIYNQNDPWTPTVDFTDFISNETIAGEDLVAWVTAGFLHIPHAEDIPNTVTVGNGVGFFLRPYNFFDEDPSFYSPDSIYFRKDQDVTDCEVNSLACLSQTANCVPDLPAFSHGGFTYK

CYP3A4, sequence (P08684 whole entry): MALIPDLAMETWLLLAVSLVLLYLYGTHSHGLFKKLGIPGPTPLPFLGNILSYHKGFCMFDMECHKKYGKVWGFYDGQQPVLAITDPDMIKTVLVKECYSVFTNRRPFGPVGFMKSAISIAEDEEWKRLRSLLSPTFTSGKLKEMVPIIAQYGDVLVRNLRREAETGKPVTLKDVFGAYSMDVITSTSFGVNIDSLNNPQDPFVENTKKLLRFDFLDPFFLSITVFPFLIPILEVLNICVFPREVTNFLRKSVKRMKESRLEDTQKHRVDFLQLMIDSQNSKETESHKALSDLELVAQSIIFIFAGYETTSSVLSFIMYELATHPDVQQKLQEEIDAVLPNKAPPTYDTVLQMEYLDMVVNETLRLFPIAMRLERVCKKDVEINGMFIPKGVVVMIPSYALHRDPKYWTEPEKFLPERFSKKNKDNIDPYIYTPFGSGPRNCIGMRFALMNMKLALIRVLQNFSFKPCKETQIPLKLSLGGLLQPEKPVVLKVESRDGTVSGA
CYP2C19, sequence (P33261 whole entry): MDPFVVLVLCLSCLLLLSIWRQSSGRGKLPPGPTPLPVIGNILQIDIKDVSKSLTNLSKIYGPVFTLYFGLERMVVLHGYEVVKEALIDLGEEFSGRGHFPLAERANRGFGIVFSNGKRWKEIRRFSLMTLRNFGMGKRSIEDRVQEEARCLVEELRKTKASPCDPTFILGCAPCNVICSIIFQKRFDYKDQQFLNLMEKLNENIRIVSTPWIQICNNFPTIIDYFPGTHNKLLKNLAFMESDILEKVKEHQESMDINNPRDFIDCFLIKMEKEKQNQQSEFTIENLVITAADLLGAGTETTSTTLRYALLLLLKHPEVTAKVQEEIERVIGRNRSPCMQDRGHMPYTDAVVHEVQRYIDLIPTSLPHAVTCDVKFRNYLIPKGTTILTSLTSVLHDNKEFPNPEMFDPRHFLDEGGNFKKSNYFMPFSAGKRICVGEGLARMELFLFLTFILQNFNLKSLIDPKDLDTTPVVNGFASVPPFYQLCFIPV

IC50 [1]: 240 nM
Compound: CN(Cc1cccc(-c2cnc(N3CCC[C@H]3CO)nc2)c1)C(=O)CN

IC50 [1]: 1700 nM | activity at 20 min, 5 µM (CYP3A4): 112% | activity at 20 min, 5 µM (CYP2C19): 104%
Compound: CN(Cc1cccc(-c2cnc(N3CCC(C(=O)O)CC3)nc2)c1)C(=O)CN

solubility [2]: 2.3 µM | half-life [3]: 1.39 h | half-life [4]: 1.29 h | Cmax [5]: 113 ng/mL | solubility [6]: 89.6 µM | concentration at 6 h [7]: 7.1 ng/mL | bioavailability [8]: 17.4% | AUC(0-t) at 24 h [9]: 1920 ng·h/mL | Vd [10]: 0.386 L/kg | AUC(0-t) at 24 h [14]: 334 ng·h/mL | concentration at 1 h [15]: 111 ng/mL | activity at 20 min, 5 µM (CYP3A4): 98% | clearance [19]: 8.69 mL/min/kg | activity at 20 min, 5 µM (CYP2C19): 109%
Compound: CN(Cc1cccc(-c2cnc(N3CCN(c4ccc(C(=O)O)cc4Cl)CC3)nc2)c1)C(=O)CN.Cl.Cl
inhibition in vivo at 0.3 mg/kg (Rattus norvegicus [11]): 62% | inhibition in vivo at 1 mg/kg (Rattus norvegicus [12]): 93% | inhibition in vivo at 0.3 mg/kg (Rattus norvegicus [13]): 64% | inhibition (Rattus norvegicus [16]): Active | inhibition in vivo at 1 mg/kg (Rattus norvegicus [17]): 96% | inhibition (Rattus norvegicus [18]): Active

activity at 20 min, 5 µM (CYP3A4): 57% | activity at 20 min, 5 µM (CYP2C19): 63%
Compound: CN(Cc1cccc(-c2ccc(N3CCOCC3)cc2)c1)C(=O)CN

IC50 [20]: 160 nM | IC50 [1]: 2000 nM
Compound: CN(Cc1cccc(-c2ccc(N3CCOCC3)cc2)n1)C(=O)CN

IC50 [1]: 300 nM
Compound: CN(Cc1cccc(-c2cnc(N3CCC[C@@H]3CO)nc2)c1)C(=O)CN

IC50 [1]: 140 nM | activity at 20 min, 5 µM (CYP3A4): 108% | activity at 20 min, 5 µM (CYP2C19): 119%
Compound: CN(Cc1cccc(-c2cnc(N3CCC(CCC(=O)O)CC3)nc2)c1)C(=O)CN

IC50 [1]: 250 nM
Compound: CN(Cc1cccc(-c2cnc(N3CCCCC3)nc2)c1)C(=O)CN

solubility [2]: < 1 µM | solubility [6]: < 1 µM | IC50 [20]: 10 nM | IC50 [1]: 24 nM | activity at 20 min, 5 µM (CYP3A4): 100% | activity at 20 min, 5 µM (CYP2C19): 106%
Compound: CN(Cc1cccc(-c2cnc(N3CCN(c4ccc(C(=O)O)cc4)CC3)nc2)c1)C(=O)CN.Cl.Cl
inhibition in vivo at 1 mg/kg (Rattus norvegicus [12]): 60% | inhibition in vivo at 1 mg/kg (Rattus norvegicus [17]): 68%
